The record followed here is ChEMBL document CHEMBL1156136, “Hypoxia-activated prodrugs: substituent effects on the properties of nitro seco-1,2,9,9a-tetrahydrocyclopropa[c]benz[e]indol-4-one (nitroCBI) prodrugs of DNA minor groove alkylating agents” (J Med Chem, 2009).

A value given as a limit tells only on which side of the number the result lay.

As a reminder, the IC50 is the midpoint of a concentration-inhibition curve. Low values mean higher potency, high ones lower potency.

The test system of assay [1] is SK-OV-3. In words: Cytotoxicity against human SKOV3 cells in hypoxic condition after 4 hrs by sulforhodamine B assay. The class given is functional, cell-based. The settings on record: SK-OV-3, 4 h. Put shortly: (§1)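 Log-phase monolayers exposed to drug for 4 h under aerobic (20% O2) or anoxic (<20 ppm O2) conditions, then sulforhodamine B staining 5 days later. IC50 interpolated as concentration lowering cell density to 50% of same-plate controls. HCR = IC50(oxic)/IC50(hypoxic), mean of intraexperiment ratios. A549 P450R line is a stable transfectant with 9-fold higher cytochrome c reduction rate than parent.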
For orientation: Sulforhodamine B stains cellular protein and so reports cell mass.

Assay [2] has as its system HT-29. The assay can be described thus: Cytotoxicity against human HT-29 cells in oxic condition after 4 hrs by sulforhodamine B assay. The conditions noted are these: HT-29, 4 h. The class given is functional, cell-based. Put shortly: as §1
Assay [3] concerns HT-29. In words: Hypoxic cytotoxicity ratio, IC50 for human HT-29 cells in oxic condition to IC50 for human HT-29 cells in hypoxic condition. The class given is functional. Put shortly: as §1
In assay [4] the test system is SK-OV-3. The assay can be described thus: Cytotoxicity against human SKOV3 cells in oxic condition after 4 hrs by sulforhodamine B assay. It is filed as functional, cell-based. The settings on record: SK-OV-3, 4 h. Summed up: as §1
Assay [5] relates to HT-29. In words: Cytotoxicity against human HT-29 cells in hypoxic condition after 4 hrs by sulforhodamine B assay. The settings on record: HT-29, 4 h. The class given is functional, cell-based. Summed up: as §1
In assay [6] the test system is SK-OV-3. The assay can be described thus: Hypoxic cytotoxicity ratio, IC50 for human SKOV3 cells in oxic condition to IC50 for human SKOV3 cells in hypoxic condition. It is filed as functional. Summed up:
as §1

As to `COc1cc2cc(C(=O)N3CC(CCl)c4c3cc([N+](=O)[O-])c3cc(S(C)(=O)=O)ccc43)[nH]c2c(OC)c1OC` (configuration not stated), the concentration for half-maximal inhibition (IC50) in the assay with SK-OV-3 [1] stood at 9.3 nM; with HT-29 [2] it was 14000 nM; in the assay on SK-OV-3 [4], 17000 nM; in the assay on HT-29 [5], 7.2 nM. Moreover, the “Ratio IC50” value in the assay on HT-29 [3] turned out to be 2; in the assay on SK-OV-3 [6] it was 1.9.
In the case of `COc1cc2cc(C(=O)N3CC(CCl)c4c3cc([N+](=O)[O-])c3c(C(C)=O)cccc43)[nH]c2c(OC)c1OC` (configuration not stated), the IC50 came out at 0.14 nM with SK-OV-3 [1], 680 nM in the assay with HT-29 [2], 500 nM with SK-OV-3 [4] and 0.33 nM in the assay on HT-29 [5]. The “Ratio IC50” value in the assay on HT-29 [3] was 2; in the assay with SK-OV-3 [6], 3.4.
With `COc1cc2cc(C(=O)N3CC(CCl)c4c3cc([N+](=O)[O-])c3cc(C(N)=O)ccc43)[nH]c2c(OC)c1OC` (configuration not stated), the half-inhibitory concentration (IC50) was 1.6 nM in the assay with SK-OV-3 [1], 7900 nM in the assay with HT-29 [2], 5800 nM in the assay with SK-OV-3 [4] and 3.6 nM in the assay with HT-29 [5]. Moreover, the “Ratio IC50” value in the assay with HT-29 [3] is reported as 2.8; in the assay on SK-OV-3 [6], 6.1.
As to `CN(C)CCOc1ccc2[nH]c(C(=O)N3CC(CCl)c4c3cc(N)c3cc(C#N)ccc43)cc2c1` (configuration not stated), the IC50 in the assay with SK-OV-3 [1] was 12 nM; in the assay on HT-29 [2], 17000 nM; in the assay on SK-OV-3 [4], 13000 nM; in the assay with HT-29 [5], 8.6 nM. For the same compound, the “Ratio IC50” value with HT-29 [3] stood at 2; in the assay with SK-OV-3 [6], 1.1.
Take `COC(=O)c1ccc2c3c(cc(N)c2c1)N(C(=O)c1cc2cc(OCCN(C)C)ccc2[nH]1)CC3CCl` (configuration not stated): the IC50 with SK-OV-3 [1] is 8.3 nM; in the assay on HT-29 [2], 8600 nM; in the assay with SK-OV-3 [4] it was 7700 nM; in the assay with HT-29 [5], 5.7 nM. Moreover, the “Ratio IC50” value in the assay on HT-29 [3] is 1.7; in the assay with SK-OV-3 [6] it was 0.91.
On to `COc1cc2cc(C(=O)N3CC(CCl)c4c3cc(N)c3cc(C#N)ccc43)[nH]c2c(OC)c1OC` (configuration not stated), for which the IC50 in the assay on SK-OV-3 [1] was 9 nM; in the assay with HT-29 [2] it was 15000 nM; in the assay with SK-OV-3 [4], 10000 nM; with HT-29 [5], 11 nM. Further, the “Ratio IC50” value in the assay with HT-29 [3] was 1.9; in the assay with SK-OV-3 [6], 1.3.
On to `COc1cc2cc(C(=O)N3CC(CCl)c4c3cc(N)c3cc(S(N)(=O)=O)ccc43)[nH]c2c(OC)c1OC` (configuration not stated), for which the IC50 in the assay on SK-OV-3 [1] is 33 nM; in the assay on HT-29 [2], 86000 nM; in the assay on SK-OV-3 [4], 41000 nM; in the assay with HT-29 [5] it was 91 nM. The “Ratio IC50” value in the assay with HT-29 [3] is on record as 1.1; in the assay with SK-OV-3 [6], 1.3.
Turning to `COc1cc2cc(C(=O)N3CC(CCl)c4c3cc(N)c3ccccc43)[nH]c2c(OC)c1OC` (configuration not stated), the IC50 was 1.7 nM in the assay on SK-OV-3 [1], 860 nM with HT-29 [2], 1300 nM in the assay on SK-OV-3 [4] and 2.5 nM with HT-29 [5]. Further, the “Ratio IC50” value is 0.76 with HT-29 [3] and 1 with SK-OV-3 [6].
Regarding `CC(=O)c1cccc2c3c(cc([N+](=O)[O-])c12)N(C(=O)c1cc2cc(OCCN(C)C)ccc2[nH]1)CC3CCl` (configuration not stated), the IC50 came to 52 nM with SK-OV-3 [1], 200 nM with HT-29 [2], 640 nM with SK-OV-3 [4] and 35 nM with HT-29 [5]. For the same compound, the “Ratio IC50” value stood at 5.2 in the assay on HT-29 [3] and 12 in the assay with SK-OV-3 [6].
As for `COc1cc2cc(C(=O)N3CC(CCl)c4c3cc([N+](=O)[O-])c3ccccc43)[nH]c2c(OC)c1OC` (configuration not stated), the IC50 is 1.7 nM in the assay on SK-OV-3 [1], 3400 nM in the assay with HT-29 [2], 4200 nM with SK-OV-3 [4] and 1.6 nM in the assay on HT-29 [5]. The “Ratio IC50” value in the assay on HT-29 [3] is recorded as 2.5; with SK-OV-3 [6] it was 2.8.
For the compound `CN(C)CCOc1ccc2[nH]c(C(=O)N3CC(CCl)c4c3cc(N)c3ccccc43)cc2c1` (configuration not stated), the IC50 came out at 6.6 nM in the assay on SK-OV-3 [1], 5000 nM with HT-29 [2], 6800 nM in the assay on SK-OV-3 [4] and 3.5 nM in the assay on HT-29 [5]. Further, the “Ratio IC50” value in the assay with HT-29 [3] stood at 1.3; in the assay with SK-OV-3 [6] it was 0.97.
As for `COc1cc2cc(C(=O)N3CC(CCl)c4c3cc([N+](=O)[O-])c3cc(C#N)ccc43)[nH]c2c(OC)c1OC` (configuration not stated), the 50% inhibitory concentration (IC50) in the assay on SK-OV-3 [1] was determined as 1000 nM; in the assay with HT-29 [2] it was 5300 nM; in the assay with SK-OV-3 [4], 6400 nM; with HT-29 [5] it was 2400 nM. Besides, the “Ratio IC50” value in the assay on HT-29 [3] is on record as 2.5; in the assay with SK-OV-3 [6], 13.
With `COc1cc2cc(C(=O)N3CC(CCl)c4c3cc([N+](=O)[O-])c3cccc([N+](=O)[O-])c43)[nH]c2c(OC)c1OC` (configuration not stated), the IC50 is greater than 50000 nM with SK-OV-3 [1], 34000 nM with HT-29 [2], 55000 nM with SK-OV-3 [4] and 33000 nM in the assay on HT-29 [5]. Further, the figures for the “Ratio IC50” value with HT-29 [3] and with SK-OV-3 [6] were 1.2 and less than 1.1, respectively.
Regarding `CN(C)CCOc1ccc2[nH]c(C(=O)N3CC(CCl)c4c3cc([N+](=O)[O-])c3c([N+](=O)[O-])cccc43)cc2c1` (configuration not stated), the IC50 was found to be 1.4 nM in the assay on SK-OV-3 [1], 2800 nM in the assay with HT-29 [2], 4100 nM with SK-OV-3 [4] and 1.3 nM in the assay with HT-29 [5]. Moreover, the entries for the “Ratio IC50” value with HT-29 [3] and with SK-OV-3 [6] were 2.2 and 2.9, respectively.
Turning to `CN(C)CCOc1ccc2[nH]c(C(=O)N3CC(CCl)c4c3cc(N)c3cc(C(N)=O)ccc43)cc2c1` (configuration not stated), the IC50 with SK-OV-3 [1] turned out to be 13 nM; in the assay on HT-29 [2], 61000 nM; in the assay on SK-OV-3 [4], 13000 nM; in the assay on HT-29 [5] it was 48 nM. Further, the “Ratio IC50” value in the assay on HT-29 [3] amounted to 1.4; with SK-OV-3 [6], 1.
As to `CN(C)CCOc1ccc2[nH]c(C(=O)N3CC(CCl)c4c3cc([N+](=O)[O-])c3cc(S(C)(=O)=O)ccc43)cc2c1` (configuration not stated), the concentration for half-maximal inhibition (IC50) turned out to be 0.12 nM with SK-OV-3 [1], 970 nM in the assay with HT-29 [2], 1300 nM with SK-OV-3 [4] and 0.27 nM in the assay on HT-29 [5]. Further, the entries for the “Ratio IC50” value in the assay on HT-29 [3] and in the assay on SK-OV-3 [6] were 4 and 11, respectively.
With `COc1cc2cc(C(=O)N3CC(CCl)c4c3cc([N+](=O)[O-])c3ccc(S(N)(=O)=O)cc43)[nH]c2c(OC)c1OC` (configuration not stated), the IC50 in the assay with SK-OV-3 [1] was 4.9 nM; in the assay on HT-29 [2], 24000 nM; in the assay on SK-OV-3 [4] it was 12000 nM; with HT-29 [5], 14 nM. Besides, the “Ratio IC50” value in the assay with HT-29 [3] is reported as 1.9; with SK-OV-3 [6] it was 2.6.
Regarding `CN(C)CCOc1ccc2[nH]c(C(=O)N3CC(CCl)c4c3cc([N+](=O)[O-])c3c(S(N)(=O)=O)cccc43)cc2c1` (configuration not stated), the IC50 in the assay with SK-OV-3 [1] was 800 nM; in the assay on HT-29 [2], 2700 nM; in the assay with SK-OV-3 [4], 3700 nM; in the assay with HT-29 [5] it was 1200 nM. The “Ratio IC50” value is reported as 2.3 in the assay on HT-29 [3] and 4.6 with SK-OV-3 [6].
For `CN(C)CCOc1ccc2[nH]c(C(=O)N3CC(CCl)c4c3cc(N)c3cc(S(C)(=O)=O)ccc43)cc2c1` (configuration not stated), the IC50 in the assay on SK-OV-3 [1] was determined as 8.2 nM; in the assay on HT-29 [2] it was 11000 nM; in the assay with SK-OV-3 [4], 14000 nM; with HT-29 [5] it was 7.3 nM. Further, the “Ratio IC50” value in the assay with HT-29 [3] came to 1.6; in the assay with SK-OV-3 [6] it was 1.7.
Take `CN(C)CCOc1ccc2[nH]c(C(=O)N3CC(CCl)c4c3cc([N+](=O)[O-])c3c(C(N)=O)cccc43)cc2c1` (configuration not stated): the IC50 was 3.2 nM in the assay with SK-OV-3 [1], 23000 nM in the assay on HT-29 [2], 50000 nM in the assay on SK-OV-3 [4] and 1.5 nM with HT-29 [5]. The “Ratio IC50” value is given as 43 in the assay on HT-29 [3] and 18 with SK-OV-3 [6].
Turning to `COc1cc2cc(C(=O)N3CC(CCl)c4c3cc([N+](=O)[O-])c3cc(S(N)(=O)=O)ccc43)[nH]c2c(OC)c1OC` (configuration not stated), the IC50 was 3.7 nM with SK-OV-3 [1], 43000 nM with HT-29 [2], 37000 nM with SK-OV-3 [4] and 12 nM with HT-29 [5]. The “Ratio IC50” value was found to be 3.6 in the assay with HT-29 [3] and 10 in the assay with SK-OV-3 [6].
For `COc1cc2cc(C(=O)N3CC(CCl)c4c3cc(N)c3cc(S(C)(=O)=O)ccc43)[nH]c2c(OC)c1OC` (configuration not stated), the IC50 in the assay with SK-OV-3 [1] was 25 nM; in the assay with HT-29 [2] it was 32000 nM; with SK-OV-3 [4], 32000 nM; in the assay with HT-29 [5] it was 36 nM. Besides, the “Ratio IC50” value with HT-29 [3] came to 0.86; in the assay on SK-OV-3 [6], 1.2.
